# The list is not random: actives were taken first. Their share in the collection is about 3.1%.
# GalR3 antag = blocks the human galanin receptor 3; O60755; HEK293 GalR3-CNG cAMP membrane potential fluorescence; galR3 body fused to GalR1 C-terminus; inhibition, % at 3 µM; 0.44% of 360,000 active; AID 651719;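 active = inhibition above the screen-wide average plus 3 SD, cut at about 13% in these data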;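 note: forskolin and galanin both at EC90 stimulate the cells; cAMP rise reported by CNG channel membrane potential dye signal; 0% = forskolin plus galanin with DMSO and 100% = forskolin alone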
# Target sequence (O60755 1-299 limits assumed): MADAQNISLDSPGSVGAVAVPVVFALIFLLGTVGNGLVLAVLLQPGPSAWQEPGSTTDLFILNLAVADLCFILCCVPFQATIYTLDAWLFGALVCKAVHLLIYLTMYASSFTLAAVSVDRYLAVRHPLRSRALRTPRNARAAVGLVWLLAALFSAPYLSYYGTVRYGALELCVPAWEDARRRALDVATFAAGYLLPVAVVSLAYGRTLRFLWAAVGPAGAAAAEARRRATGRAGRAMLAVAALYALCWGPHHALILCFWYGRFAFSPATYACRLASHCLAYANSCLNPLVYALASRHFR
# CHO parental Ca = counter-screen: ATP calcium response change in parental CHO cells; inhibition, % at 5.6 µM; 0.63% of 330,000 active; AID 463079; parental CHO-K1, ATP-induced calcium, Fluo-8 fluorescence;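 active = inhibition above that plate's mean sample inhibition plus 3 SD, cut at about 26% in these data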;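 note: 0% = ATP-challenged DMSO wells and 100% = DMSO wells without ATP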
#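 Assay system – parental CHO cells · Reagent – ATP stimulus · Detection – intracellular calcium via Fluo-8 no-wash fluorescent dye · Evaluation – percent inhibition of ATP-evoked calcium rise, normalized to controls · Controls – ATP wells versus no-ATP DMSO wells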
# OX1R antag-1 = blocks the human orexin 1 receptor. inhibition, % at 5 µM. CHO/OX1R cells, Fluo-8 calcium fluorescence, orexin A. AID 434989. O43613. 0.43% of 330,000 active;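 active = inhibition above its plate's threshold, mean inhibition of all tested compounds on the plate plus 3 SD, cut at about 37% in these data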;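 note: 0% = orexin A challenge wells and 100% = SB-334867-A antagonist wells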
# OX1R antag-2 = antagonists of human orexin 1 receptor (OX1R). O43613. OX1R-expressing cells, FRET antagonist read-out. inhibition, % at 6.6 µM. 1.8% of 330,000 active. AID 485270; in the data active = inhibition mostly above about 38%, no sharp cut-off; inactive = mostly below about 40%;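 note: 0% = agonist challenge alone and 100% = reference antagonist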
# GPR7 antagonist = blocks human GPR7 receptor signaling. P48145. GPR7-expressing cells, fluorescence antagonist assay. inhibition, % at 4.4 µM. 1.1% of 290,000 active; in the data active = inhibition above about 16%, passing the limit was not always enough;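 note: cells stimulated with the agonist NPW; 0% = agonist with vehicle and 100% = vehicle without agonist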
# Target sequence (P48145 whole entry, looked up): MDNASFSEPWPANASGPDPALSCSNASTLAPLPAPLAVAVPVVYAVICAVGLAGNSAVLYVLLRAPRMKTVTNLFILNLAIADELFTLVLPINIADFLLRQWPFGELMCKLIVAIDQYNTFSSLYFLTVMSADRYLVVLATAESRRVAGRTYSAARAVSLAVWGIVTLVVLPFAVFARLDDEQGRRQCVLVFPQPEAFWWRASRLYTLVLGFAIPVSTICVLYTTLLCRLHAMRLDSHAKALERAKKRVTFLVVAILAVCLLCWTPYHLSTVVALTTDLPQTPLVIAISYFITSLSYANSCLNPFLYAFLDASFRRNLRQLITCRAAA
# * = called active by the depositor; x = not tested or not shown.
SMILES,GalR3 antag,CHO parental Ca,OX1R antag-1,OX1R antag-2,GPR7 antagonist
CC(C)CNC(=S)N1CCN(c2nc(-c3ccc(Cl)cc3)cs2)CC1,-11,39*,-1,34,-7
COc1cccc(Nc2nnc(SCc3cc([N+](=O)[O-])cc4c3OCOC4)s2)c1,0,5,-17,68*,-1
O=C(N/N=C/c1ccc([N+](=O)[O-])cc1)c1[nH]ncc1Br,-7,-5,-13,58*,-2
CCN(CC)CCCNC(=O)CNC(=S)N(CCCN1CCOCC1)Cc1cccs1,1,-1,-5,19,2
CCOC(=O)c1c(C)nc2c(C)cccn12,-3,-3,-15,3,-4
O=C(N[C@H](Cc1ccccc1)C(=O)N1CCN(C(=O)N2CCOCC2)CC1)[C@H]1O[C@@H](n2ccc(=O)[nH]c2=O)[C@H](O)[C@@H]1O,-8,x,x,x,x
CCO/C(C)=C1/SC(=S)NC1=O,-5,2,7,16,-10
c1ccc(-c2nc3ccccc3[nH]2)nc1,-3,-7,-6,11,-3
Cc1ccc(NS(=O)(=O)c2ccc(NC(=O)c3cccc(NC(=O)C(C)C)c3)cc2)cc1,-4,67*,82*,49,0
O=C(NC1CCCC1)C1CCCN1S(=O)(=O)c1cccc2cccnc12 (stereo not given),7,-1,-19,16,13
CC(C)N(CCCNC(=O)Cn1c(=O)c2cccn2c2ccccc21)Cc1ccccc1,-4,-21,28,66*,-8
Cc1cc(N2CCN(S(=O)(=O)c3ccc(Cl)cc3)CC2)c2ccccc2n1,-8,58*,24,30,-5
N#Cc1ccccc1NC(=O)CSc1nnc(-c2ccccc2O)n1-c1ccccc1,-2,-15,9,43*,-5
CCCOCCOC(=O)c1[nH]c2c(c1C)C(=O)CC(c1cc(OC)ccc1OC)C2 (stereo not given),0,-20,-26,5,20*
c1ccc(-n2nnnc2-c2cnc(-c3ccncc3)nc2-c2cccs2)cc1,1,-11,21,46*,-14
Cn1c(N)c(C(=O)COC(=O)c2ccccc2C(=O)c2ccc(Cl)c([N+](=O)[O-])c2)c(=O)n(C)c1=O,x,-2,12,36*,x
Cc1nc(-c2cccc(NC(=O)c3ccco3)c2)cs1,-2,x,x,x,6
O=C1C=C(Nc2ccccc2O)c2ccccc2C1=O,-10,-9,-3,58*,3
O=C(NCCc1ccccc1)C(=O)NCCC1CCCCN1S(=O)(=O)c1ccccc1 (stereo not given),-3,5,-8,38,x
CCC(C)(C(=O)NC1CCCC1)N(Cc1cccs1)C(C)=O (stereo not given),-5,-3,-18,17,-10
COC(=O)C1CCN(C2CN(Cc3ccc(C)cc3)S(=O)(=O)C2)CC1 (stereo not given),-4,x,x,x,x
CCOc1ccc(CCNC(=O)COC(=O)c2ccc(C)s2)cc1OCC,1,-20,-27,-1,-4
CCCCN(C(=S)Nc1cccc(C)c1C)c1c(N)n(CCC)c(=O)[nH]c1=O,-7,-7,-8,14,-3
CC1(C)CC(NS(=O)(=O)c2ccc(S(N)(=O)=O)cc2)CC(C)(C)N1,-7,2,-3,-1,-9
CCN(CC(=O)Nc1ccccc1C(F)(F)F)C(=O)CCc1nc2sc3c(c2c(=O)[nH]1)CCCC3,-4,-13,-7,42*,x
SMILES,GalR3 antag,CHO parental Ca,OX1R antag-1,OX1R antag-2,GPR7 antagonist
O=C1CCCCC1(O)Cc1ccc2c(c1)OCO2 (stereo not given),-6,x,x,x,x
C/C(N)=C(/C#N)C(=O)CSc1nnnn1-c1ccccc1,9,4,-11,12,-10
Cc1ccccc1OCC(=O)Nc1ccc2c(c1)COC2=O,-6,3,-25,7,6
O=S(=O)(c1cccc2nsnc12)N1CCCCC1,-7,-3,-14,41,-18
Cc1ccc(S(=O)(=O)N2CCN(c3ccnc4cc(Cl)ccc34)CC2)cc1,-7,56*,53*,31,14
NC(=O)c1ccc(SCC(=O)OCC(=O)N2CCCCC2)c([N+](=O)[O-])c1,-4,22,-3,63*,x
O=C(c1ccc([N+](=O)[O-])o1)N1CCN(Cc2ccccc2)CC1,-7,0,-15,30*,22
COc1ccc(CCNC(=O)CN2C(=O)NC(c3ccccc3)(c3ccccc3)C2=O)cc1,-6,-16,24,36*,x
CC(C)n1c(NCCc2ccccc2)nc2c1c(=O)n(C)c(=O)n2C,-4,39*,7,27,-9
Cc1ccc(NC(=O)CSc2ccc(C(N)=O)cc2[N+](=O)[O-])cc1C,-4,33*,-29,11,-8
COc1ccc(NC(=O)CN(C)C(=O)CSc2nc3ccccc3s2)cc1,-2,-23,-21,8,x
O=C(COC(=O)c1ccc(F)c([N+](=O)[O-])c1)NC(=O)NCc1ccccc1,-9,-3,-1,33*,x
COc1cccc(/C=C2/SC(=S)N(CC(=O)NNC(=O)c3ccccc3O)C2=O)c1,-10,-11,-3,48*,-4
Cc1ccccc1NC(=O)Cn1nnc(C(=O)NCc2ccco2)c1N,-9,1,5,5,8
COC(=O)CC(NC(=O)CN1CCN(c2ccc(F)cc2)CC1)c1cccc(F)c1 (stereo not given),-11,-7,-21,12,-6
CCOC(=O)Cc1csc(-n2sc3ccccc3c2=O)n1,-6,32*,18,16,3
COc1ccc(C(=O)N/N=C/c2ccc3cccc(OCc4ccccc4)c3n2)cc1,-1,-35,-24,76*,-7
COc1cc(CCCN2CCNC[C@@H]2CC2CCCCC2)cc(OC)c1OC,-4,-20,-29,5,x
CC1CN(C2CCCCC2)C(=O)NC1=O (stereo not given),-7,x,x,x,x
CC1(C(=O)NNC(=O)c2cccc([N+](=O)[O-])c2)CC1(Br)Br (stereo not given),-9,-23,-17,42*,-22
Cc1noc(C)c1COc1ccc(C(=O)OCC(N)=O)cc1,-6,-4,-13,8,-1
Cn1cccc1C(=O)NC(=O)COC(=O)c1ccc(S(C)(=O)=O)c([N+](=O)[O-])c1,x,9,23,33,x
CCOC(=O)N1CCN(C(=O)C[C@@H]2C[C@@]3(C(=O)OC)CC(C)(C)CC=C3N(Cc3cccc4ccccc34)C2=O)CC1,2,x,x,x,x
Nc1nc(CSc2nc3ccccc3s2)nc(Nc2ccccc2)n1,x,-30,60*,92*,-12

# Screens deposited in PubChem by The Scripps Research Institute Molecular Screening Center.
